Rpn11 block: Rpn11 (PSMD14) deubiquitinase inhibitors, primary screen, biochemical, fluorescence polarization, uHTS | 26S proteasome non-ATPase regulatory subunit 14 (Homo sapiens), O00487 | human 26S proteasome, Ub4-pepOG fluorescence polarization; 20S core pre-blocked with epoxomicin | inhibition, % at 20 µM | hit rate 0.59% among 360,000;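 active = inhibition at 20 µM, scaled to each plate's controls, above about 33%, limit read from the data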
CSN inh: inhibitors of CSN-mediated cullin deneddylation, primary screen, biochemical, fluorescence polarization, uHTS; COP9 signalosome complex subunit 5 (Homo sapiens), Q92905; Purified CSN, SCF-Nedd8-OG deneddylation; inhibition, % at 12.5 µM; hit rate 0.38% among 360,000; AID 651999, 2013;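 active = pattern-corrected inhibition above about 35%, with an unprinted fluorescence ratio check between 0.5 and 1.5, limit read from the data, passing the limit was not always enough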
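Assay system: purified human Csn5 enzyme expressed in HEK293T cells; Input: 0.24 nM Csn5 enzyme, final concentration; Reagent: 10 nM SCFSkp2-Nedd8OG; Compound dosing: 12.5 µM single point; Times: reaction 90 min, room temperature; Technique: fluorescence polarization readout.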
TPT1 inhibitor: Candida albicans TPT1 enzyme inhibitors, primary screen, biochemical, fluorescence polarization; inhibition, % at 5 µM; tRNA 2'-phosphotransferase TPT1 (Candida albicans SC5314); hit rate 0.81% among 300,000; recombinant caTPT1, FP RNA substrate dephosphorylation;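 active = inhibition above the mean of all tested compounds plus 3 SD, set per screening campaign, cut at about 24% in these data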
HNF4A DNA FP: change in binding of human HNF4A to DNA, primary screen, biochemical, fluorescence polarization, FITC-DNA | Hepatocyte nuclear factor 4-alpha (Homo sapiens), P41235 | 1 h | activity change, % at 10 µM | hit rate 0.3% among 360,000 | AID 1224865, 2016; in the data active = activity change above about 30%, passing the limit was not always enough
TPT1 inh confirm: Candida albicans TPT1 inhibitors, confirmation, biochemical, fluorescence polarization, triplicate; hit rate 74% among 2,400; shares compounds with TPT1 inhibitor; recombinant caTPT1, RNase T1 coupled; inhibition, % at 5 µM;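 active = inhibition above the primary screen limit, the mean inhibition of all tested compounds plus 3 SD, cut at about 25% in these data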
RNase T1 counter: RNase T1 inhibitors, counter-screen for TPT1 inhibitor project, biochemical, fluorescence polarization; RNase T1 cleavage, 1536-well; hit rate 83% among 2,400; inhibition, % at 5 µM; AID 2153, 2009; shares compounds with TPT1 inhibitor;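 active = inhibition above the solvent-only control well mean plus 3 SD, limit set per screening run, cut at about 23% in these data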;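 note: inhibitors block cleavage so intact labeled substrate keeps polarization high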
Target sequence (P00651 whole entry, looked up): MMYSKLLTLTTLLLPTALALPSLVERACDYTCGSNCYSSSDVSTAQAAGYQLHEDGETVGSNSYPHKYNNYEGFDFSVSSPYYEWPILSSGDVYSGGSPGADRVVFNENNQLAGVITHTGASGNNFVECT
Rpn11 inh conf: Rpn11 (PSMD14) deubiquitinase inhibitors, confirmation, biochemical, fluorescence polarization, single concentration; shares compounds with Rpn11 block; purified human 26S proteasome, Ub4-pepOG fluorescence polarization; proteasome pretreated with epoxomicin; AID 602318, 2012; hit rate 29% among 1,900; inhibition, % at 20 µM
MMP-2 inh: MMP-2 enzyme inhibition, confirmation, counter-screen for RPN11 inhibitor project, biochemical, fluorescence, single concentration; inhibition, % at 20 µM; recombinant MMP-2, FRET peptide cleavage fluorescence; hit rate 4% among 1,900; shares compounds with Rpn11 block;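 note: human MMP-2 activated beforehand with APMA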
Thrombin inh: bovine thrombin protease inhibition, confirmation, counter-screen for Rpn11 inhibitor project, biochemical, fluorescence polarization, single concentration | hit rate 13% among 1,900 | shares compounds with Rpn11 block | inhibition, % at 20 µM | bovine thrombin cleavage of Ub4-pepOG | AID 602333, 2012;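 active = mean inhibition at least 40% at 20 µM, or signal 3 deviations below plate average, so some actives read negative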
Target sequence (P00735 whole entry, looked up): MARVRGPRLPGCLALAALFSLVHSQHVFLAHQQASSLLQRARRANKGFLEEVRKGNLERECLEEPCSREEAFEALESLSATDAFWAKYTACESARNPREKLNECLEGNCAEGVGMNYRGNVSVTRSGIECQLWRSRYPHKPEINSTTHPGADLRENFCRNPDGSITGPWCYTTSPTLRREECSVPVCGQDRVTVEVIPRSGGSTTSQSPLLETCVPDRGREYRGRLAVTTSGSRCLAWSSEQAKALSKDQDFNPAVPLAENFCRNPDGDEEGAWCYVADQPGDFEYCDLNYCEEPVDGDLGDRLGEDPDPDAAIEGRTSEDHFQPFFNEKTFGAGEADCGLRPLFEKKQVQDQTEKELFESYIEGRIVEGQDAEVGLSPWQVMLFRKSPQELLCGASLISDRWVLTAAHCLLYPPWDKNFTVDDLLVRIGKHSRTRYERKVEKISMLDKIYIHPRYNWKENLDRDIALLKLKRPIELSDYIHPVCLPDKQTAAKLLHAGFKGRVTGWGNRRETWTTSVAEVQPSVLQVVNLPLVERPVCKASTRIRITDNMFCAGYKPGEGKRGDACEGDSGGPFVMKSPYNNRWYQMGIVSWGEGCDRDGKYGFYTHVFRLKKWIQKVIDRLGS
Hits are given with their value; 0 = inactive; - = not tested or not shown; ! = a repeat was not active. An excerpt weighted towards active compounds, which were near 1.5% of everything screened. Cut-off read from the data, not from the text of the source, unless noted: active = inhibition above about 40%; inactive = the rest.

SMILES | Rpn11 block | CSN inh | TPT1 inhibitor | HNF4A DNA FP | TPT1 inh confirm | RNase T1 counter | Rpn11 inh conf | MMP-2 inh | Thrombin inh
COc1ccccc1OCC(=O)/C=C1/N(C)c2ccccc2C1(C)C | 0 | 0 | 0 | 0 | - | - | - | - | -
COc1cc(/C=C2/SC(=Nc3ccc(O)cc3)NC2=O)ccc1O | 76 | 0 | 0 | 0 | - | - | 70 | 0 | 64
CCN1C(=O)CS/C1=N\S(=O)(=O)c1ccccc1 | 0 | 0 | 0 | 0 | - | - | - | - | -
O=C(COc1ccc(Cl)cc1Cl)NN1C(=O)/C(=C\c2ccc(Cl)cc2)SC1=S | 0 | 0 | 0 | 0 | - | - | - | - | -
CCOC(=O)c1sc2nc3c(SCCC#N)cc(C(=O)c4cc(F)ccc4O)cn3c(=O)c2c1C | 45 | 0 | 48 | 0 | 27 | 31 | 0 | 0 | 0
COc1ccc(NC(=O)CSc2nnnn2C)cc1S(=O)(=O)N1CCCCC1 | 0 | 0 | - | 0 | - | - | - | - | -
COc1ccc2c3c([nH]c2c1)C1CC2C(CC(O)C(OC)C2CO)CN1CC3 (centres undefined) | 0 | 0 | 0 | 0 | - | - | - | - | -
Cc1csc(=O)n1CCC(=O)N(C)Cc1c(F)cccc1Cl | 0 | 0 | - | 0 | - | - | - | - | -
N#C/C(=C\c1ccc(O)c(O)c1)C(=O)Nc1ccccc1 | 56 | 0 | 33 | 0 | 40 | 48 | 91 | 0 | 0
CCC(c1nnnn1Cc1ccco1)N1CCC(C(N)=O)CC1 (centres undefined) | 0 | 0 | 0 | 0 | - | - | - | - | -
Cc1csc(C(=O)O)c1NC(=O)c1cccc([N+](=O)[O-])c1 | 0 | 0 | 0 | 0 | - | - | - | - | -
Nc1c(-c2ccccc2)nc(Cl)nc1-c1ccccc1 | 0 | 0 | 0 | 0 | - | - | - | - | -
CC(O)Cn1c(N2CCCC2)nc2c1c(=O)n(C)c(=O)n2C (centres undefined) | 0 | 0 | 0 | 0 | - | - | - | - | -
CCc1ccc(/C=C/c2c[nH]c3ccccc23)[n+](CC)c1 | 50 | 0 | 31 | 0 | 29 | 38 | 0 | 0 | 43
CCN1C(=O)/C(=C/C=C2/CCCN2C)OC1=S | 76 | 0 | 78 | 88 | 106 | 116 | 43 | 0 | 54
Nc1ccc(/C=C/C(=O)c2ccco2)cc1 | 90 | 0 | 73 | 0 | 81 | 92 | 77 | 0 | 67
O=C(NC1CCN(S(=O)(=O)c2ccccc2F)CC1)c1cccnc1 | 0 | 0 | 0 | 0 | - | - | - | - | -
Cc1c(N=C/C=C2/N(C)c3ccccc3C2(C)C)c(=O)n(-c2ccccc2)n1C | 47! | 0 | 42 | 0 | 37 | 48 | 0 | 0 | 0
CSc1ccc(/C=C/C(=O)c2c(O)cc(C)oc2=O)cc1 | 53 | 0 | 73 | 0 | 26 | 46 | 70 | 0 | 131
CC[n+]1c(/C=C(\C)OC)sc2ccccc21 | 0 | 0 | - | 0 | - | - | - | - | -
Cc1ccc(C(=O)COc2ccc3c(C)cc(=O)oc3c2)cc1 | 0 | 0 | 0 | 0 | - | - | - | - | -
Cc1cccc(N=Nc2c(C)c(C#N)c(O)[nH]c2=O)c1 | - | 0 | 0 | 0 | - | - | - | - | -
O=C(CCN1C(=O)/C(=C\c2cccs2)SC1=S)Nc1ccccn1 | 61 | 0 | 32 | 0 | 28 | 41 | 60 | 0 | 0
CCN1C(=O)/C(=C/C=C2/Sc3ccccc3N2CCO)SC1=S | 52 | 0 | 40 | 36 | 33 | 45 | 0 | 0 | 0
COc1ccc(-c2csc(N3CCN(c4cc5c(cc4Cl)nc(-c4ccncc4)n5CCOCCO)CC3)n2)cc1 | 0 | 0 | 0 | 0 | - | - | - | - | -
SMILES | Rpn11 block | CSN inh | TPT1 inhibitor | HNF4A DNA FP | TPT1 inh confirm | RNase T1 counter | Rpn11 inh conf | MMP-2 inh | Thrombin inh
COc1cc(/C=c2\sc3n(c2=O)C(c2ccccc2)C(c2ccccc2)=NN=3)ccc1O (centres undefined) | 43 | 0 | 35 | 0 | 50 | 56 | 0 | 0 | 0
Cc1cccc(NC(=O)CSc2nc(=O)n(CCCN3CCOCC3)c3c2CCCC3)c1C | 0 | 0 | - | 0 | - | - | - | - | -
COc1cc(/C=C2\SC(=S)N(NS(=O)(=O)c3ccccc3)C2=O)ccc1O | 78 | 0 | 31 | 0 | 34 | 42 | 50 | 0 | 52
CCc1c(C)sc2nc3c(C(=O)N4CCOCC4)cc(C(=O)c4cc(F)ccc4O)cn3c(=O)c12 | 0 | 0 | 0 | 0 | - | - | - | - | -
COc1cc(/C=C2/SC(=S)N(c3c(C)n(C)n(-c4ccccc4)c3=O)C2=O)ccc1O | 100 | 0 | 29 | 0 | 29 | 42 | 63 | 0 | 43
Cc1ccc(S(=O)(=O)NCCCNS(=O)(=O)c2ccccc2[N+](=O)[O-])cc1 | 0 | 0 | 0 | 0 | - | - | - | - | -
C[C@H](CO)N1C[C@H](C)[C@@H](CN(C)S(=O)(=O)c2cn(C)cn2)Oc2ccc(NC(=O)C3CCCCC3)cc2C1=O | 0 | 0 | - | 0 | - | - | - | - | -
COc1cc(OC)c(OC)cc1/C=C/c1cc(C(F)(F)F)[nH]c(=O)n1 | 65 | 0 | 73 | 0 | 72 | 81 | 0 | 0 | 0
CCC(C(=O)NC(C)(C)C)N(Cc1ccc(F)cc1)C(=O)c1snc(C(N)=O)c1N (centres undefined) | 0 | 0 | 0 | 0 | - | - | - | - | -
C[C@@H]1CN([C@@H](C)CO)C(=O)CCCn2nncc2CO[C@H]1CN(C)S(=O)(=O)c1ccccc1F | 0 | 0 | - | 0 | - | - | - | - | -
Cc1nc([N+](=O)[O-])c(Br)n1Cc1ccc(Cl)c(Cl)c1 | 0 | 0 | - | 0 | - | - | - | - | -
Nc1nc(-c2ccccc2)c(-c2ccccc2)n1N | 56 | 0 | 51 | 0 | 29 | 38 | 0 | 0 | 0
COc1cc(/C=C/c2nc3ccccc3c(=O)[nH]2)cc(Cl)c1O | 69 | 0 | 41 | 40 | 71 | 74 | 0 | 0 | 158
O=C(CCN1C(=O)/C(=C/c2cccs2)SC1=S)Nc1cccc(C(=O)O)c1 | 42 | 0 | 53 | 0 | 48 | 63 | 47 | 0 | 51
C(=N\Nc1nc(-c2ccccc2)cs1)/c1ccncc1 | 0 | 0 | 0 | 0 | - | - | - | - | -
Cc1ccc(Oc2cc([N+](=O)[O-])cc3c2C(=O)Nc2ccccc2O3)cc1 | 49 | 0 | 24 | 0 | 36 | 46 | 51 | 0 | 63
